Measurements of several laboratories.
Each line is one published result; the experiments were not run side by side.
CA1: Carbonic anhydrase 1 (CA1, Homo sapiens, UniProt P00915)
LATS1: Serine/threonine-protein kinase LATS1 (LATS1, Homo sapiens, UniProt O95835)
ADRA2A: Alpha-2A adrenergic receptor (ADRA2A, Homo sapiens, UniProt P08913)
SLC18A2: Synaptic vesicular amine transporter (SLC18A2, Homo sapiens, UniProt Q05940)

CN1CCC(=C2c3ccccc3CC(=O)c3sccc32)CC1
IC50 (CA1; enzyme activity, inhibitor, absorbance; pH 7.4): 10300 nM

c1cc(-c2ccc(C3CCNCC3)cc2)c2cc[nH]c2n1
IC50 (LATS1; target engagement in cells, BRET): > 50000 nM

Cc1cc(Oc2ncccc2CN2CCN(c3cccc(Cl)c3Cl)CC2)ccc1-c1c(C)c(=O)[nH]c(=O)n1C
Ki (ADRA2A; ligand displacement, radioligand): 214 nM

COc1cc(C)c(/C=C/C(C)=C/C=C/C(C)=C/C(=O)O)c(C)c1C
IC50 (Carbonic anhydrase 2 (CA2, Homo sapiens, UniProt P00918); enzyme activity, inhibitor, absorbance; pH 7.4): 12600 nM

COc1ccc(Cl)cc1N1CCN(Cc2cccnc2Oc2ccc(-c3c(C)c(=O)[nH]c(=O)n3C)c(C)c2)CC1
Ki (ADRA2A; ligand displacement, radioligand): 76.5 nM

Cc1cc(-c2ccnc3[nH]cc(F)c23)cc(F)c1[C@@]1(O)[C@H](C)CN(C(=O)CN)C[C@@H]1C
Kd (LATS1; binding, TR-FRET): 0.9 nM

Cc1cc(Oc2ncccc2CN2CCN(c3ccc(F)cc3F)CC2)ccc1-c1c(C)c(=O)[nH]c(=O)n1C
Ki (ADRA2A; ligand displacement, radioligand): 326 nM

CC(C)(C(=O)O)c1ccc(C(O)CCCN2CCC(C(O)(c3ccccc3)c3ccccc3)CC2)cc1 (centres unmarked)
IC50 (CA1; enzyme activity, inhibitor, absorbance; pH 7.4): 19300 nM

O=C1Nc2ccc(Cl)cc2[C@@](C#CC2CC2)(C(F)(F)F)O1
IC50 (SLC18A2; transporter uptake, inhibitor): 6120 nM

Cc1cc(Oc2ncccc2CN2CCN(Cc3ccc(F)cc3)CC2)ccc1-c1c(C)c(=O)[nH]c(=O)n1C
Ki (ADRA2A; ligand displacement, radioligand): 2210 nM

COc1cc2nc(N(C)CCCNC(=O)C3CCCO3)nc(N)c2cc1OC (centres unmarked)
IC50 (SLC18A2; transporter uptake, inhibitor): 249 nM

O=C(Nc1c[nH]nc1-c1nc2cc(CN3CCOCC3)ccc2[nH]1)NC1CC1
IC50 (LATS1; enzyme activity, inhibitor, radiometric): 73 nM

COc1ccc(CN=c2[nH]c(N3CCC[C@H]3CO)ncc2C(=O)NCc2ncccn2)cc1Cl
IC50 (SLC18A2; transporter uptake, inhibitor): 9670 nM

Cc1cc(Oc2ncccc2CN2CCN(c3ncccc3C(F)(F)F)CC2)ccc1-c1c(C)c(=O)[nH]c(=O)n1C
Ki (ADRA2A; ligand displacement, radioligand): 47.4 nM

CCc1nn(CCCN2CCN(c3cccc(Cl)c3)CC2)c(=O)n1CCOc1ccccc1
IC50 (SLC18A2; transporter uptake, inhibitor, radiometric; cell membranes): 667 nM

Cc1cc(C#CC2(O)CCCCC2)cc2c1cc(C(=O)O)n2-c1ccccc1
Kd (Microphthalmia-associated transcription factor (Homo sapiens, UniProt O75030); binding, ITC): 3500 nM

Cc1ccccc1N1CCN(CCc2nnc3n2CCCC3)CC1
IC50 (SLC18A2; transporter uptake, inhibitor): 566 nM

Cc1cc(Oc2ncccc2CN2CCN(c3ccccc3Br)CC2)ccc1-c1c(C)c(=O)[nH]c(=O)n1C
Ki (ADRA2A; ligand displacement, radioligand): 135 nM

OC1(c2ccc(-c3ccnc4[nH]cc(F)c34)cc2)CCCNC1 (centres unmarked)
IC50 (LATS1; enzyme activity, inhibitor, radiometric): 26 nM

O=c1n(CCCN2CCN(c3cccc(Cl)c3)CC2)nc2ccccn12
IC50 (SLC18A2; transporter uptake, inhibitor): 2780 nM
